ChEMBL document CHEMBL3526029, “Disposition and metabolism of GSK2251052 in humans: a novel boron-containing antibiotic” (Drug Metab Dispos, 2013)

Assays:
Liver microsome = experiment: Drug metabolism in human liver microsomes assessed as (S)-3-(3-(aminomethyl)-1-hydroxy-1,3-dihydrobenzo[c][1,2]oxaborol-7-yloxy)propanoicacid formation at 50 to 500 uM after 3 hrs by liquid scintillation counting in presence of NADPH regeneration system; type: ADME
[1] = Drug recovery in healthy human urine at 1500 mg, iv infusion for 1 hr as single dose after 48 hrs; type: ADME, organism-based; details: read-out: Drug recovery
[2] = Drug recovery in healthy human feces at 1500 mg, iv infusion for 1 hr as single dose after 48 hrs; type: ADME, organism-based; details: read-out: Drug recovery
[3] = Drug recovery in healthy human urine at 1500 mg, iv infusion for 1 hr as single dose after 144 hrs; type: ADME, organism-based; details: read-out: Drug recovery
[4] = Drug recovery in healthy human feces assessed as total radioactivity at 1500 mg, iv infusion for 1 hr as single dose after 120 to 336 hrs by HPLC method; type: ADME, organism-based; details: in vivo, in the assay text read “0 to 120 hrs” for “120 to 336 hrs”
How it was run: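 Feces were collected at 24-h intervals through 336 h after a 1500 mg [14C] i.v. 1-h infusion. Samples were homogenised with water and duplicate aliquots combusted for LSC. For profiling, 0–120 h pools were extracted twice with acetonitrile:methanol:water:formic acid, reconstituted, and analysed by radio-HPLC. Values were reported as % dose.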

[5] = Drug recovery in healthy human feces at 1500 mg, iv infusion for 1 hr as single dose after 96 hrs; type: ADME, organism-based; details: read-out: Drug recovery
[6] = Total drug recovery in healthy human at 1500 mg, iv infusion for 1 hr as single dose after 216 hrs; type: ADME, organism-based; details: in vivo, read-out: Drug recovery
How it was run: (§1)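 Six healthy adult males, fasted ≥10 h, got one 1500 mg [14C]GSK2251052 dose ([…], 0.56 MBq) as a constant-rate 1-h IV infusion in 0.9% NaCl. Urine was collected at 0–6, 6–12 and 12–24 h, then in 24-h blocks to 336 h; feces in 24-h blocks. Urine was counted directly by LSC; feces were homogenized and combusted in duplicate before LSC. Cumulative recovery is given as mean % of dose.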

Plasma [7] = experiment: Half life in healthy human plasma assessed as radioactivity at 1500 mg, iv infusion for 1 hr as single dose; type: ADME, organism-based; details: in vivo
How it was run: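 Healthy men got a single 1500 mg [14C] dose by 1 h i.v. infusion. K2EDTA blood was sampled up to 336 h. Radioactivity in blood and plasma was measured by LSC, with AMS for plasma below LLQ. Parent and M3 were measured by LC/MS/MS (5–10,000 ng/ml range). Noncompartmental analysis used actual times, with t1/2 = ln2/λz and Tmax observed directly, timed from infusion start.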

[8] = Drug recovery in healthy human feces at 1500 mg, iv infusion for 1 hr as single dose after 336 hrs; type: ADME, organism-based; details: read-out: Drug recovery
[9] = Drug metabolism in cynomolgus monkey cytosol assessed as (S)-3-(3-(aminomethyl)-1-hydroxy-1,3-dihydrobenzo[c][1,2]oxaborol-7-yloxy)propanoicacid formation at 50 to 500 uM after 3 hrs by liquid scintillation counting in presence of NAD+ and ADH inhibitor 4-MP; type: ADME, Macaca fascicularis, Liver
How it was run: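 NAD+ (7.5 mM) incubations of [14C]GSK2251052 with 4 mg/ml monkey liver cytosol or liver S9 in pyrophosphate buffer included 4-MP at 0.6 mM final. Incubations ran in triplicate at 37°C. Extracts were counted by LSC and pooled for radio-HPLC.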

[10] = Total drug recovery in healthy human at 1500 mg, iv infusion for 1 hr as single dose after 24 hrs; type: ADME, organism-based; details: in vivo, read-out: Drug recovery; how it was run: as §1
[11] = Drug metabolism in cynomolgus monkey kidney S9 fraction assessed as (S)-3-(3-(aminomethyl)-1-hydroxy-1,3-dihydrobenzo[c][1,2]oxaborol-7-yloxy)propanoicacid formation at 50 to 500 uM after 3 hrs by liquid scintillation counting in presence of NADPH regeneration system; type: ADME, Macaca fascicularis; details: s9, 3 h
[12] = Drug recovery in healthy human feces at 1500 mg, iv infusion for 1 hr as single dose after 168 hrs; type: ADME, organism-based; details: faeces, read-out: Drug recovery
[13] = Drug metabolism in cynomolgus monkey lung S9 fraction assessed as (S)-3-(3-(aminomethyl)-1-hydroxy-1,3-dihydrobenzo[c][1,2]oxaborol-7-yloxy)propanoicacid formation at 50 to 500 uM after 3 hrs by liquid scintillation counting in presence of NADPH regeneration system; type: ADME, Macaca fascicularis; details: s9, 3 h
[14] = Total drug recovery in healthy human at 1500 mg, iv infusion for 1 hr as single dose after 96 hrs; type: ADME, organism-based; details: in vivo, read-out: Drug recovery; how it was run: as §1
[15] = Drug metabolism in cynomolgus monkey liver S9 fraction assessed as (S)-3-(3-(aminomethyl)-1-hydroxy-1,3-dihydrobenzo[c][1,2]oxaborol-7-yloxy)propanoicacid formation at 50 to 500 uM after 3 hrs by liquid scintillation counting in presence of NADPH regeneration system; type: ADME, subcellular, Macaca fascicularis; details: s9, 3 h
[16] = Total drug recovery in healthy human at 1500 mg, iv infusion for 1 hr as single dose after 192 hrs; type: ADME, organism-based; details: in vivo, read-out: Drug recovery
[17] = Drug metabolism in human liver S9 fraction assessed as (S)-3-(3-(aminomethyl)-1-hydroxy-1,3-dihydrobenzo[c][1,2]oxaborol-7-yloxy)propanoicacid formation at 50 to 500 uM after 3 hrs by liquid scintillation counting in presence of NAD+; type: ADME, subcellular; details: s9, 3 h
How it was run: (§2)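 [14C]GSK2251052 was incubated in triplicate for 1 or 3 h at 37°C with 4 mg/ml S9 (monkey liver, lung or kidney; human liver), liver cytosol or liver microsomes and 7.5 mM NAD+. Buffer was pyrophosphate at pH 7.4, 8.4 or 8.8. Controls lacked cofactor or enzyme. Reactions were quenched with acetonitrile, counted by LSC, and pooled for radio-HPLC.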

[18] = Drug metabolism in healthy human urine assessed as 2-(2-amino-1-hydroxyethyl)-6-(3-hydroxypropoxy)phenol formation at 1500 mg, iv infusion for 1 hr as single dose by mass spectrometry; type: ADME, organism-based; details: in vivo
How it was run: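 Urine was collected through 336 h after a 1500 mg [14C] i.v. 1-h infusion to six men. Samples were pooled by weight (0–120 h per subject; 120–336 h composite) and centrifuged. Profiling used HPLC (Atlantis T3, ammonium acetate pH 4.5/methanol, 30°C) with fraction radioactivity counting. Identity came from Orbitrap positive-ion accurate mass. Values were given as % dose, corrected for recovery.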

[19] = Drug recovery in healthy human feces at 1500 mg, iv infusion for 1 hr as single dose after 192 hrs; type: ADME, organism-based; details: faeces, read-out: Drug recovery
[20] = Drug metabolism in cynomolgus monkey lung S9 fraction assessed as (S)-3-(3-(aminomethyl)-1-hydroxy-1,3-dihydrobenzo[c][1,2]oxaborol-7-yloxy)propanoicacid formation at 50 to 500 uM after 3 hrs by liquid scintillation counting in presence of NAD+; type: ADME, Macaca fascicularis; details: s9, 3 h; how it was run: as §2
Plasma [21] = experiment: Cmax in healthy human plasma assessed as radioactivity at 1500 mg, iv infusion for 1 hr as single dose; type: ADME, organism-based; parameters: dose 1500 mg, route intravenous; details: in vivo
How it was run: (§3)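 Six fasted healthy men received 1500 mg [14C]GSK2251052 as a 1-h i.v. infusion. Blood and plasma were sampled from predose to 336 h after infusion start. Radioactivity was counted by LSC; plasma below 870 ng eq/ml was reanalysed by accelerator MS, with predose background subtracted. Noncompartmental analysis used actual sampling times, linear-up/log-down trapezoids and CL = dose/AUC(0-∞).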

Blood = experiment: AUC (0 to t) in healthy human whole blood assessed as radioactivity at 1500 mg, iv infusion for 1 hr as single dose; type: ADME, organism-based; details: in vivo; how it was run: as §3

Drug metabolism (Liver microsome): metabolite_not_detected | dose excreted at 48 h [1]: 69.2% | dose excreted at 48 h [2]: 1.3% | dose excreted at 144 h [3]: 85.1% | Drug recovery [4]: 6% | dose excreted at 96 h [5]: 6.4% | dose excreted at 216 h [6]: 95.8% | t1/2 (Plasma [7]): 96 h | dose excreted at 336 h [8]: 7.6% | Drug metabolism [9]: metabolite_not_detected | dose excreted at 24 h [10]: 51.3% | Drug metabolism [11]: metabolite_not_detected | dose excreted at 168 h [12]: 7.6% | Drug metabolism [13]: metabolite_not_detected | dose excreted at 96 h [14]: 87.5% | Drug metabolism [15]: metabolite_not_detected | dose excreted at 192 h [16]: 95% | Drug metabolism [17]: metabolite_not_detected | Drug recovery [18]: metabolite_detected | dose excreted at 192 h [19]: 7.6% | Drug metabolism [20]: metabolite_not_detected | Cmax (Plasma [21]): 24.3 µg/mL | AUCt (Blood): 141 µg·h/mL
Compound: Cl.N[14CH2][C@H]1OB(O)c2c(OCCCO)cccc21
